≈ marks a conversion by molar mass, not a printed value.
Tested on: HL-60
Experiment: Tumor necrosis factor-alpha production in human leukemia cell line (HL-60) stimulated with 50 nM okadaic acid (OA), at 30 uMolar.
Format: functional
Summary of the method: (§1)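 HL-60 cells at 5 × 10⁵/mL in RPMI1640 + 10% FBS were co-treated with 30 μM test compound and either 10 nM TPA or 50 nM OA for 16 h at 37 °C. Culture-medium TNF-α was measured by ELISA and expressed as % of inducer-alone control. Cell counts were taken at harvest. Assays were run in duplicate or triplicate (mean taken), at least three times.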

Compound	Amount of TNF-alpha
Cc1cccc(C(C)C)c1N1C(=O)c2ccccc2C1=O	33%
CC(C)c1cccc(C(C)C)c1N1C(=O)c2c(Br)c(Br)c(Br)c(Br)c2C1=O	3%
CCc1cccc(C(C)C)c1N1C(=O)c2ccccc2C1=O	26%
CC(C)c1cccc(N2C(=O)c3ccccc3C2=O)c1	105%
O=C1c2ccccc2C(=O)N1c1ccccc1-c1ccccc1	40%
O=C1c2ccccc2C(=O)N1c1ccccc1[N+](=O)[O-]	53%
O=C1c2ccccc2C(=O)N1c1ccccc1 [N-PHENYL-PHTHALIMIDE]	61%
O=C1CCC(N2C(=O)c3ccccc3C2=O)C(=O)N1 (stereo unspecified) [THALIDOMIDE]	58%

Tested on: HL-60
Experiment: Amount of tumor necrosis factor-alpha produced by human leukemia cell line (HL-60) stimulated with 10 nM12-O-tetradecanoylphorbol 13-acetate (TPA) at 0.3 uM, measured by ELISA
Format: functional
Summary of the method: (§2)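 HL-60 cells (2.5 × 10⁵ in 0.5 mL, i.e. 5 × 10⁵/mL), growing exponentially in RPMI1640 + 10% FBS, were exposed to 10 nM TPA or 50 nM OA together with 0.3 μM test compound for 16 h at 37 °C. Secreted TNF-α was quantified by ELISA and expressed as % of inducer-alone production. Each run was done in duplicate or triplicate (mean taken) and repeated at least three times.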

Compound	Amount of TNF-alpha
C[C@H](c1ccccc1)N1C(=O)c2c(F)c(F)c(F)c(F)c2C1=O	97%
C[C@H](C1CCCCC1)N1C(=O)c2c(F)c(F)c(F)c(F)c2C1=O	98%
CC[C@@H](c1ccccc1)N1C(=O)c2c(F)c(F)c(F)c(F)c2C1=O	235%
O=C1c2c(F)c(F)c(F)c(F)c2C(=O)N1[C@H]1CCc2ccccc21	392%
C[C@@H](c1ccc(N)cc1)N1C(=O)c2c(F)c(F)c(F)c(F)c2C1=O	262%
O=C1c2c(F)c(F)c(F)c(F)c2C(=O)N1C1Cc2ccccc2C1	104%
C[C@@H](c1cccc2ccccc12)N1C(=O)c2c(F)c(F)c(F)c(F)c2C1=O	101%
C[C@H](c1cccc2ccccc12)N1C(=O)c2c(F)c(F)c(F)c(F)c2C1=O	100%
C[C@@H](C1CCCCC1)N1C(=O)c2c(F)c(F)c(F)c(F)c2C1=O	124%
C[C@@H](c1ccc([N+](=O)[O-])cc1)N1C(=O)c2c(F)c(F)c(F)c(F)c2C1=O	268%
C[C@H](c1ccc(N)cc1)N1C(=O)c2c(F)c(F)c(F)c(F)c2C1=O	241%
O=C1c2c(F)c(F)c(F)c(F)c2C(=O)N1[C@@H]1CCc2ccccc21	233%
CC[C@H](c1ccccc1)N1C(=O)c2c(F)c(F)c(F)c(F)c2C1=O	111%
C[C@H](c1ccc([N+](=O)[O-])cc1)N1C(=O)c2c(F)c(F)c(F)c(F)c2C1=O	239%
CC(=O)Nc1ccc([C@@H](C)N2C(=O)c3c(F)c(F)c(F)c(F)c3C2=O)cc1	220%

Tested on: WI-38
Experiment: The cytotoxicity of the compounds assessed using human embryonic lung fibroblast WI-38 cells at (2.3 micro M)
Format: functional, cell-based
Summary of the method: (§3)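 WI-38 human embryonic lung fibroblasts (5 × 10³ cells/well) in RPMI1640 + 10% FCS were exposed to graded concentrations of compound for 48 h at 37 °C. Viability was read by WST-1 with 1-methoxy PMS (2 h, 37 °C; absorbance at 450 nm). IC50 was reported in μg/mL, with the μM equivalent in parentheses.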

Compound	IC50
CC(C)c1cccc(C(C)C)c1N1C(=O)c2c(F)c(F)c(F)c(F)c2C1=O	0.9 µg/mL (≈ 2.37 µM)

Tested on: WI-38
Experiment: The cytotoxicity of the compounds assessed using human embryonic lung fibroblast WI-38 cells at (40 micro M)
Format: functional, cell-based
Summary of the method: as §3

Compound	IC50
C[C@H](c1ccccc1)N1C(=O)c2c(F)c(F)c(F)c(F)c2C1=O	12.8 µg/mL (≈ 39.6 µM)

Tested on: HL-60
Experiment: Tumor necrosis factor-alpha production in human leukemia cell line (HL-60) stimulated with 10 nM 12-O-tetradecanoylphorbol 13-acetate (TPA) at 30 uMolar.
Format: functional
Summary of the method: as §1

Compound	Amount of TNF-alpha
Cc1cccc(C(C)C)c1N1C(=O)c2ccccc2C1=O	234%
CC(C)c1cccc(C(C)C)c1N1C(=O)c2c(Br)c(Br)c(Br)c(Br)c2C1=O	235%
CCc1cccc(C(C)C)c1N1C(=O)c2ccccc2C1=O	255%
CC(C)c1cccc(N2C(=O)c3ccccc3C2=O)c1	158%
O=C1c2ccccc2C(=O)N1c1ccccc1-c1ccccc1	262%
O=C1c2ccccc2C(=O)N1c1ccccc1[N+](=O)[O-]	89%
O=C1c2ccccc2C(=O)N1c1ccccc1 [N-PHENYL-PHTHALIMIDE]	100%
O=C1CCC(N2C(=O)c3ccccc3C2=O)C(=O)N1 (stereo unspecified) [THALIDOMIDE]	135%

Tested on: WI-38
Experiment: The cytotoxicity of the compounds assessed using human embryonic lung fibroblast WI-38 cells at (2.6 micro M).
Format: functional, cell-based
Summary of the method: as §3

Compound	IC50
O=C1c2c(F)c(F)c(F)c(F)c2C(=O)N1C1Cc2ccccc2C1	0.9 µg/mL (≈ 2.68 µM)

Tested on: HL-60
Experiment: Inhibition of 50 nM okadaic acid induced tumor necrosis factor-alpha production in human leukemia cell line (HL-60) by 0.3 uM.
Format: functional
Summary of the method: as §2

Compound	Amount of TNF-alpha
C[C@H](c1ccccc1)N1C(=O)c2c(F)c(F)c(F)c(F)c2C1=O	2%
C[C@H](C1CCCCC1)N1C(=O)c2c(F)c(F)c(F)c(F)c2C1=O	10%
CC[C@@H](c1ccccc1)N1C(=O)c2c(F)c(F)c(F)c(F)c2C1=O	87%
O=C1c2c(F)c(F)c(F)c(F)c2C(=O)N1[C@H]1CCc2ccccc21	98%
C[C@@H](c1ccc(N)cc1)N1C(=O)c2c(F)c(F)c(F)c(F)c2C1=O	38%
O=C1c2c(F)c(F)c(F)c(F)c2C(=O)N1C1Cc2ccccc2C1	43%
C[C@@H](c1cccc2ccccc12)N1C(=O)c2c(F)c(F)c(F)c(F)c2C1=O	101%
C[C@H](c1cccc2ccccc12)N1C(=O)c2c(F)c(F)c(F)c(F)c2C1=O	2%
C[C@@H](C1CCCCC1)N1C(=O)c2c(F)c(F)c(F)c(F)c2C1=O	65%
C[C@@H](c1ccc([N+](=O)[O-])cc1)N1C(=O)c2c(F)c(F)c(F)c(F)c2C1=O	32%
C[C@H](c1ccc(N)cc1)N1C(=O)c2c(F)c(F)c(F)c(F)c2C1=O	27%
O=C1c2c(F)c(F)c(F)c(F)c2C(=O)N1[C@@H]1CCc2ccccc21	43%
CC[C@H](c1ccccc1)N1C(=O)c2c(F)c(F)c(F)c(F)c2C1=O	67%
C[C@H](c1ccc([N+](=O)[O-])cc1)N1C(=O)c2c(F)c(F)c(F)c(F)c2C1=O	27%
CC(=O)Nc1ccc([C@H](C)N2C(=O)c3c(F)c(F)c(F)c(F)c3C2=O)cc1	80%
CC(=O)Nc1ccc([C@@H](C)N2C(=O)c3c(F)c(F)c(F)c(F)c3C2=O)cc1	55%

Tested on: HL-60
Experiment: Amount of tumor necrosis factor-alpha produced in human leukemia cell line (HL-60) stimulated with 10 nM12-O-tetradecanoylphorbol 13-acetate (TPA) at 0.3 micro M, measured by ELISA.
Format: functional
Summary of the method: as §2

Compound	Amount of TNF-alpha
CC(C)c1cccc(C(C)C)c1N1C(=O)c2c(F)c(F)c(F)c(F)c2C1=O	375%

Tested on: WI-38
Experiment: The cytotoxicity of the compounds assessed using human embryonic lung fibroblast WI-38 cells at (87 micro M)
Format: functional, cell-based
Summary of the method: as §3

Compound	IC50
O=C1c2c(F)c(F)c(F)c(F)c2C(=O)N1[C@@H]1CCc2ccccc21	30.3 µg/mL (≈ 90.4 µM)

Tested on: WI-38
Experiment: The cytotoxicity of the compounds assessed using human embryonic lung fibroblast WI-38 cells at (8 micro M)
Format: functional, cell-based
Summary of the method: as §3

Compound	IC50
C[C@@H](c1cccc2ccccc12)N1C(=O)c2c(F)c(F)c(F)c(F)c2C1=O	2.8 µg/mL (≈ 7.5 µM)
C[C@H](c1cccc2ccccc12)N1C(=O)c2c(F)c(F)c(F)c(F)c2C1=O	2.8 µg/mL (≈ 7.5 µM)

Tested on: HL-60
Experiment: Amount of tumor necrosis factor-alpha produced by human leukemia cell line (HL-60) stimulated with 10 nM12-O-tetradecanoylphorbol 13-acetate (TPA) at 0.3 uM, measured by ELISA.
Format: functional
Summary of the method: as §2

Compound	Amount of TNF-alpha
CC(=O)Nc1ccc([C@H](C)N2C(=O)c3c(F)c(F)c(F)c(F)c3C2=O)cc1	268%

Tested on: WI-38
Experiment: The cytotoxicity of the compounds assessed using human embryonic lung fibroblast WI-38 cells at (97 micro M)
Format: functional, cell-based
Summary of the method: as §3

Compound	IC50
Cc1cccc(C(C)C)c1N1C(=O)c2ccccc2C1=O	28.1 µg/mL (≈ 101 µM)

Tested on: WI-38
Experiment: The cytotoxicity of the compounds assessed using human embryonic lung fibroblast WI-38 cells at (20 micro M)
Format: functional, cell-based
Summary of the method: as §3

Compound	IC50
CCc1cccc(C(C)C)c1N1C(=O)c2ccccc2C1=O	6 µg/mL (≈ 20.5 µM)

Tested on: WI-38
Experiment: The cytotoxicity assessed using human embryonic lung fibroblast WI-38 cells.
Format: functional, cell-based
Summary of the method: as §3

Compound	IC50
O=C1CCC(N2C(=O)c3ccccc3C2=O)C(=O)N1 (stereo unspecified) [THALIDOMIDE]	> 100 µg/mL

Tested on: WI-38
Experiment: In vitro cytotoxicity against human embryonic lung fibroblast WI-38 cells.
Format: functional, cell-based
Summary of the method: as §3

Compound	IC50
C[C@H](C1CCCCC1)N1C(=O)c2c(F)c(F)c(F)c(F)c2C1=O	> 100 µg/mL
O=C1c2c(F)c(F)c(F)c(F)c2C(=O)N1[C@H]1CCc2ccccc21	> 100 µg/mL
C[C@@H](C1CCCCC1)N1C(=O)c2c(F)c(F)c(F)c(F)c2C1=O	> 100 µg/mL
CC(C)c1cccc(N2C(=O)c3ccccc3C2=O)c1	> 100 µg/mL
O=C1c2ccccc2C(=O)N1c1ccccc1-c1ccccc1	> 100 µg/mL
O=C1c2ccccc2C(=O)N1c1ccccc1[N+](=O)[O-]	> 100 µg/mL
O=C1c2ccccc2C(=O)N1c1ccccc1 [N-PHENYL-PHTHALIMIDE]	> 100 µg/mL

Tested on: HL-60
Experiment: Amount of tumor necrosis factor-alpha produced by human leukemia cell line (HL-60) stimulated with 50 nM okadaic acid (OA), at 0.3 uM, measured by ELISA.
Format: functional
Summary of the method: as §2

Compound	Amount of TNF-alpha
CC(C)c1cccc(C(C)C)c1N1C(=O)c2c(F)c(F)c(F)c(F)c2C1=O	0%
